# Assay results published in ChEMBL document CHEMBL2021842, “COMPARE analysis of the toxicity of an iminoquinone derivative of the imidazo[5,4-f]benzimidazoles with NAD(P)H:quinone oxidoreductase 1 (NQO1) activity and computational docking of quinones as NQO1 substrates” (Bioorg Med Chem, 2012).
# Key:
# Format in all cases: functional
# Conditions in all cases: read-out: Activity
# [1] = system: EKVX; assay: Growth inhibition of human EKVX cells assessed as cell growth at 10 uM relative to untreated control
# In short: (§1)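 NCI DTP 60-cell-line screen, first stage: a single 10 µM dose of compound given to the human tumour panel. Result reported as percent growth relative to control, on a mean growth graph.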
# [2] = system: NCI-H460; assay: Growth inhibition of human NCI-H460 cells assessed as cell growth at 10 uM relative to untreated control
# In short: (§2)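 First stage of the NCI DTP 60 human tumour cell-line screen. Cells were exposed to a single dose of 10 µM. Output is reported as growth % relative to control.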
# [3] = system: MDA-MB-468; assay: Growth inhibition of human MDA-MB-468 cells assessed as cell growth at 10 uM relative to untreated control; in short: as §2
# [4] = system: HL-60(TB); assay: Growth inhibition of human HL-60(TB) cells assessed as cell growth at 10 uM relative to untreated control
# In short: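 NCI DTP NCI-60 screen, first stage: a single dose applied to 60 human tumour cell lines from nine tissue types. Output is reported as growth %.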
# [5] = system: OVCAR-3; assay: Growth inhibition of human OVCAR3 cells assessed as cell growth at 10 uM relative to untreated control; in short: as §2
# [6] = system: HOP-92; assay: Growth inhibition of human HOP92 cells assessed as cell growth at 10 uM relative to untreated control; in short: as §1
# [7] = system: HCC 2998; assay: Growth inhibition of human HCC2998 cells assessed as cell growth at 10 uM relative to untreated control; in short: as §1
# [8] = system: T47D; assay: Growth inhibition of human T47D cells assessed as cell growth at 10 uM relative to untreated control
# In short: (§3)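 This is the first stage of the NCI DTP 60-human-tumour-cell-line screen, covering nine tissue types. Cells receive a single dose of the test compound, and the output is reported as mean growth %.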
# [9] = system: HT-29; assay: Growth inhibition of human HT-29 cells assessed as cell growth at 10 uM relative to untreated control; in short: as §1
# [10] = system: PC-3; assay: Growth inhibition of human PC3 cells assessed as cell growth at 10 uM relative to untreated control; in short: as §2
# [11] = system: SK-MEL-2; assay: Growth inhibition of human SK-MEL-2 cells assessed as cell growth at 10 uM relative to untreated control; in short: as §2
# [12] = system: NCI-H23; assay: Growth inhibition of human NCI-H23 cells assessed as cell growth at 10 uM relative to untreated control; in short: as §2
# [13] = system: RXF 393; assay: Growth inhibition of human RXF393 cells assessed as cell growth at 10 uM relative to untreated control; in short: as §2
# [14] = system: OVCAR-5; assay: Growth inhibition of human OVCAR5 cells assessed as cell growth at 10 uM relative to untreated control; in short: as §2
# [15] = system: MDA-MB-231; assay: Growth inhibition of human MDA-MB-231 cells assessed as cell growth at 10 uM relative to untreated control; in short: as §2
# [16] = system: KM12; assay: Growth inhibition of human KM12 cells assessed as cell growth at 10 uM relative to untreated control; in short: as §1
# [17] = Growth inhibition of human Hs 578T cells assessed as cell growth at 10 uM relative to untreated control; in short: as §1
# [18] = system: NCI-H322M; assay: Growth inhibition of human NCI-H322M cells assessed as cell growth at 10 uM relative to untreated control; in short: as §2
# [19] = system: SW-620; assay: Growth inhibition of human SW620 cells assessed as cell growth at 10 uM relative to untreated control; in short: as §3
# [20] = system: SNB-75; assay: Growth inhibition of human SNB75 cells assessed as cell growth at 10 uM relative to untreated control; in short: as §3
# [21] = system: NCI/ADR-RES; assay: Growth inhibition of human NCI/ADR-RES cells assessed as cell growth at 10 uM relative to untreated control; in short: as §2
# [22] = system: ACHN; assay: Growth inhibition of human ACHN cells assessed as cell growth at 10 uM relative to untreated control; in short: as §1
# [23] = system: TK-10; assay: Growth inhibition of human TK10 cells assessed as cell growth at 10 uM relative to untreated control; in short: as §3
# [24] = system: IGROV-1; assay: Growth inhibition of human IGROV1 cells assessed as cell growth at 10 uM relative to untreated control; in short: as §1
# [25] = system: CAKI-1; assay: Growth inhibition of human Caki1 cells assessed as cell growth at 10 uM relative to untreated control; in short: as §1
# [26] = system: Malme-3M; assay: Growth inhibition of human MALME-3M cells assessed as cell growth at 10 uM relative to untreated control; in short: as §1
# [27] = system: CCRF-CEM; assay: Growth inhibition of human CCRF-CEM cells assessed as cell growth at 10 uM relative to untreated control; in short: as §1
# [28] = system: SNB-19; assay: Growth inhibition of human SNB19 cells assessed as cell growth at 10 uM relative to untreated control; in short: as §3
# [29] = system: DU-145; assay: Growth inhibition of human DU145 cells assessed as cell growth at 10 uM relative to untreated control; in short: as §1
# [30] = system: A498; assay: Growth inhibition of human A498 cells assessed as cell growth at 10 uM relative to untreated control; in short: as §1
# [31] = system: SK-MEL-5; assay: Growth inhibition of human SK-MEL-5 cells assessed as cell growth at 10 uM relative to untreated control; in short: as §2
# [32] = system: SK-OV-3; assay: Growth inhibition of human SKOV3 cells assessed as cell growth at 10 uM relative to untreated control; in short: as §2
# [33] = system: M14; assay: Growth inhibition of human M14 cells assessed as cell growth at 10 uM relative to untreated control; in short: as §1
# [34] = system: MOLT-4; assay: Growth inhibition of human MOLT4 cells assessed as cell growth at 10 uM relative to untreated control; in short: as §2
# [35] = system: SF-539; assay: Growth inhibition of human SF539 cells assessed as cell growth at 10 uM relative to untreated control; in short: as §2
# [36] = system: K562; assay: Growth inhibition of human K562 cells assessed as cell growth at 10 uM relative to untreated control; in short: as §1
# [37] = system: NCI-H522; assay: Growth inhibition of human NCI-H522 cells assessed as cell growth at 10 uM relative to untreated control; in short: as §2
# [38] = system: SF-268; assay: Growth inhibition of human SF268 cells assessed as cell growth at 10 uM relative to untreated control; in short: as §2
# [39] = system: MCF7; assay: Growth inhibition of human MCF7 cells assessed as cell growth at 10 uM relative to untreated control; in short: as §2
# [40] = system: UO-31; assay: Growth inhibition of human UO31 cells assessed as cell growth at 10 uM relative to untreated control; in short: as §3
# [41] = system: MDA-MB-435; assay: Growth inhibition of human MDA-MB-435 cells assessed as cell growth at 10 uM relative to untreated control; in short: as §2
# [42] = system: SR; assay: Growth inhibition of human SR cells assessed as cell growth at 10 uM relative to untreated control; in short: as §3
# [43] = system: HCT-116; assay: Growth inhibition of human HCT116 cells assessed as cell growth at 10 uM relative to untreated control; in short: as §1
# [44] = system: BT-549; assay: Growth inhibition of human BT549 cells assessed as cell growth at 10 uM relative to untreated control; in short: as §1
# [45] = system: HOP-62; assay: Growth inhibition of human HOP62 cells assessed as cell growth at 10 uM relative to untreated control; in short: as §1
# [46] = system: NCI-H226; assay: Growth inhibition of human NCI-H226 cells assessed as cell growth at 10 uM relative to untreated control; in short: as §2
# [47] = system: 786-0; assay: Growth inhibition of human 786-0 cells assessed as cell growth at 10 uM relative to untreated control; in short: as §1
# [48] = system: SK-MEL-28; assay: Growth inhibition of human SK-MEL-28 cells assessed as cell growth at 10 uM relative to untreated control; in short: as §2
# [49] = system: SN12C; assay: Growth inhibition of human SN12C cells assessed as cell growth at 10 uM relative to untreated control; in short: as §3
# [50] = system: SF-295; assay: Growth inhibition of human SF295 cells assessed as cell growth at 10 uM relative to untreated control; in short: as §2
# [51] = system: LOX IMVI; assay: Growth inhibition of human LOXIMVI cells assessed as cell growth at 10 uM relative to untreated control; in short: as §1
# [52] = Growth inhibition of human […] cells assessed as cell growth at 10 uM relative to untreated control; in short: as §2
# [53] = system: UACC-62; assay: Growth inhibition of human UACC62 cells assessed as cell growth at 10 uM relative to untreated control; in short: as §3
# [54] = system: HCT-15; assay: Growth inhibition of human HCT15 cells assessed as cell growth at 10 uM relative to untreated control; in short: as §1
smiles,measurement,setting,value
N=C1c2nc3n(c2C(=O)c2nc4n(c21)CCCCC4)CCCCC3,growth at 10 µM,[1],103%
same,growth at 10 µM,[2],92.6%
same,growth at 10 µM,[3],99.8%
same,growth at 10 µM,[4],103%
same,growth at 10 µM,[5],111%
same,growth at 10 µM,[6],126%
same,growth at 10 µM,[7],112%
same,growth at 10 µM,[8],116%
same,growth at 10 µM,[9],106%
same,growth at 10 µM,[10],113%
same,growth at 10 µM,[11],118%
same,growth at 10 µM,[12],97.3%
same,growth at 10 µM,[13],102%
same,growth at 10 µM,[14],123%
same,growth at 10 µM,[15],117%
same,growth at 10 µM,[16],106%
same,growth at 10 µM,[17],112%
same,growth at 10 µM,[18],110%
same,growth at 10 µM,[19],105%
same,growth at 10 µM,[20],105%
same,growth at 10 µM,[21],110%
same,growth at 10 µM,[22],105%
same,growth at 10 µM,[23],142%
same,growth at 10 µM,[24],130%
same,growth at 10 µM,[25],95.1%
same,growth at 10 µM,[26],103%
same,growth at 10 µM,[27],104%
same,growth at 10 µM,[28],113%
same,growth at 10 µM,[29],113%
same,growth at 10 µM,[30],91.6%
same,growth at 10 µM,[31],88.7%
same,growth at 10 µM,[32],107%
same,growth at 10 µM,[33],108%
same,growth at 10 µM,[34],93.7%
same,growth at 10 µM,[35],105%
same,growth at 10 µM,[36],102%
same,growth at 10 µM,[37],90.9%
same,growth at 10 µM,[38],108%
same,growth at 10 µM,[39],94.5%
same,growth at 10 µM,[40],83.7%
same,growth at 10 µM,[41],111%
same,growth at 10 µM,[42],91.8%
same,growth at 10 µM,[43],107%
same,growth at 10 µM,[44],110%
same,growth at 10 µM,[45],122%
same,growth at 10 µM,[46],98.2%
same,growth at 10 µM,[47],120%
same,growth at 10 µM,[48],118%
same,growth at 10 µM,[49],106%
same,growth at 10 µM,[50],93.8%
same,growth at 10 µM,[51],92%
same,growth at 10 µM,[52],99.1%
same,growth at 10 µM,[53],110%
same,growth at 10 µM,[54],109%
